This is an account of results in ChEMBL document CHEMBL3596194, “Design, synthesis and biological evaluation of bivalent benzoxazolone and benzothiazolone ligands as potential anti-inflammatory/analgesic agents” (Bioorg Med Chem, 2015).

Structures are written as SMILES. pIC50: −log10 of the molar value. Active and inactive are the calls of the source. No cut-off for these calls is given here.

Data set [1] has as its system Rattus norvegicus. Kind of data set: Antiinflammatory activity in albino rat assessed as inhibition of carrageenan-induced paw edema at 30 mg/kg, ip administered 1 hr prior to carrageenan challenge measured 3 hrs after induction of inflammation relative to control. Format: functional. The gist of the method:
(§1)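 Adult albino rats of both sexes, 120–150 g, groups of five, pre-hydrated with 3 ml water orally. Compounds suspended in distilled water with few drops Tween 80, given ip 1 h before subplantar s.c. 1% carrageenan into right hind paw. Paw thickness measured by dial calipers, left paw as control. % inhibition = (1 – Lt/Lc) × 100 versus saline/Tween 80 group.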
In general terms: In the carrageenan paw model, swelling and tenderness develop within hours.

Data set [2] deals with Vero. Put plainly: Cytotoxicity against African green monkey Vero cells up to 25 ug/ml after 48 hrs by neutral red assay relative to control. It counts as cell-based. The note with it: chlorocebus sabaeus. The essentials:
(§2)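 Cells grown in RPMI-1640 with 10% bovine calf serum and amikacin at 37 °C, 5% CO2. Seeded at 25,000 cells/well and grown 24 h, then exposed 48 h to samples diluted in serum-free medium. Viability by Neutral Red; % decrease vs vehicle; IC50 from dose curves. Triplicate runs, mean reported; doxorubicin as positive control.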

For data set [3], the system named is KB. Put plainly: Cytotoxicity against human KB cells after 48 hrs by neutral red assay relative to control. It counts as cell-based. The essentials: (§3)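 Cells grown in RPMI-1640 with 10% bovine calf serum and amikacin at 37°C, 5% CO₂. Seeded 25,000 cells/well, grown 24 h, then exposed to compounds diluted in serum-free medium for 48 h. Viability by Neutral Red uptake, % decrease versus vehicle control. IC50 from dose curves, triplicate means. Doxorubicin positive control.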

The subject of data set [4] is Rattus norvegicus. Kind of data set: Antiinflammatory activity in albino rat assessed as inhibition of carrageenan-induced paw edema at 30 mg/kg, ip administered 1 hr prior to carrageenan challenge measured 4 hrs after induction of inflammation relative to control. It counts as functional. The gist of the method:
as §1

The test system of data set [5] is BT-549. Kind of data set: Cytotoxicity against human BT549 cells up to 25 ug/ml after 48 hrs by neutral red assay relative to control. It counts as cell-based. Particulars: bt-549, 48 h. The gist of the method:
as §2

A short description of data set [6]: Cytotoxicity against pig LLC-PK11 cells up to 25 ug/ml after 48 hrs by neutral red assay relative to control. It counts as cell-based, Sus scrofa. The note with it: llc-pk11, 48 h. The gist of the method: as §2
The subject of data set [7] is SK-MEL. Put plainly: Cytotoxicity against human SK-MEL cells after 48 hrs by neutral red assay relative to control. It counts as cell-based. The gist of the method: as §3
Data set [8] deals with Rattus norvegicus. Put plainly: Antiinflammatory activity in albino rat assessed as inhibition of carrageenan-induced paw edema at 30 mg/kg, ip administered 1 hr prior to carrageenan challenge measured 2 hrs after induction of inflammation relative to control. Format: functional. The essentials:
as §1

The subject of data set [9] is Rattus norvegicus. Put plainly: Antiinflammatory activity in albino rat assessed as inhibition of carrageenan-induced paw edema at 30 mg/kg, ip administered 1 hr prior to carrageenan challenge measured 1 hr after induction of inflammation relative to control. It counts as functional. The gist of the method:
as §1

In data set [10] the test system is Mus musculus. Kind of data set: Antinociceptive activity in ip dosed Swiss mouse assessed as inhibition of acetic acid-induced writhing response administered 15 mins prior to acetic acid challenge measured for 20 mins relative to vehicle-treated control. It counts as functional, organism-based. The gist of the method: (§4)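 Mice dosed i.p. with compound or vehicle 15 min before testing, or with indomethacin 3 mg/kg i.p. 30 min before. After 15 min habituation in an enclosure, 0.9% acetic acid given i.p. (1 ml/0.1 kg) and writhes counted for 20 min. Non-responders excluded; n = 4-6; mean ± SD.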
(In writhing tests, fewer writhes than in controls are read as antinociception.)

Data set [11] is described as follows: Antiinflammatory activity in human SW1353 cells assessed as inhibition of PMA-induced NF-kappaB activity incubated for 30 mins prior to PMA challenge measured after 8 hrs by luciferase reporter gene assay. Format: cell-based. The gist of the method:
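SW1353 cells in DMEM/F12 with 10% FBS, electroporated with NF-κB luciferase plasmid (160 V, one 70-ms pulse), plated at 1.25 × 10⁵ cells/well. After 24 h, graded compound concentrations added 30 min before PMA 70 ng/mL, then 8 h incubation. Luciferase read-out, % inhibition versus vehicle, IC50 from dose curves. Sp-1 reporter served as nonspecific control.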

The subject of data set [12] is SK-OV-3. Put plainly: Cytotoxicity against human SKOV3 cells up to 25 ug/ml after 48 hrs by neutral red assay relative to control. Particulars: sk-ov-3, 48 h. Format: cell-based. The essentials:
as §2

Data set [13] concerns SK-MEL. Put plainly: Cytotoxicity against human SK-MEL cells up to 25 ug/ml after 48 hrs by neutral red assay relative to control. Format: cell-based. The gist of the method:
as §2

In data set [14] the test system is BT-549. Put plainly: Cytotoxicity against human BT549 cells after 48 hrs by neutral red assay relative to control. The note with it: BT-549, 48 h. Format: cell-based. The gist of the method:
as §3

The subject of data set [15] is Vero. Put plainly: Cytotoxicity against African green monkey Vero cells after 48 hrs by neutral red assay relative to control. Format: cell-based. The note with it: chlorocebus sabaeus. The essentials: as §3
In data set [16] the test system is KB. Put plainly: Cytotoxicity against human KB cells up to 25 ug/ml after 48 hrs by neutral red assay relative to control. It counts as cell-based. The essentials: as §2
Data set [17] relates to SK-OV-3. Put plainly: Cytotoxicity against human SKOV3 cells after 48 hrs by neutral red assay relative to control. Format: cell-based. The note with it: SK-OV-3, 48 h. The gist of the method: as §3
The subject of data set [18] is Mus musculus. Put plainly: Antinociceptive activity in ip dosed Swiss mouse assessed as inhibition of acetic acid-induced writhing response at 3 mg/kg, ip administered 30 mins prior to acetic acid challenge measured for 20 mins relative to vehicle-treated control. Format: functional, organism-based. The gist of the method: as §4

As to `c1ccc2sc(SCCCCN3CCN(CCCCSc4nc5ccccc5s4)CC3)nc2c1`, the inhibition in vivo at 30 mg/kg in the data set with Rattus norvegicus [1] came to 63.4%; with Rattus norvegicus [4], 47.1%; in the data set with Rattus norvegicus [8] it was 64.3%; with Rattus norvegicus [9], 59.9%. The Activity entry (with Vero [2]; in the data set on BT-549 [5]; in [6]; in the data set on SK-OV-3 [12]) was “Non-toxic” throughout. In addition, the pIC50 in the data set with KB [3] was 4.60; in the data set with SK-MEL [7] it was 4.76; in data set [11] it was 6.47. The inhibition result in the data set with Mus musculus [10] is “Dose-dependent effect”.

Take `O=c1sc2ccccc2n1CCCCCCN1CCN(CCCCCn2c(=O)sc3ccccc32)CC1`: the inhibition in vivo at 30 mg/kg in the data set on Rattus norvegicus [1] was found to be 34.7%; in the data set on Rattus norvegicus [4] it was 34.9%; in the data set with Rattus norvegicus [8] it was 41.1%; in the data set on Rattus norvegicus [9] it was 33.9%. Further, the Activity entry (in the data set on SK-MEL [13]; in data set [6]; in the data set on KB [16]) was “Non-toxic” throughout. Further, the negative-log IC50 (pIC50) is 4.71 in the data set on BT-549 [14], 4.60 with Vero [15], 4.60 in the data set on SK-OV-3 [17] and 5.97 in data set [11].

`O=c1sc2ccccc2n1CCCCCCN1CCN(CCCCCCn2c(=O)sc3ccccc32)CC1`: the inhibition in vivo at 30 mg/kg with Rattus norvegicus [1] stood at 39.3%; with Rattus norvegicus [4] it was 36.9%; with Rattus norvegicus [8], 37.5%; with Rattus norvegicus [9], 32.2%. For the same compound, the Activity entry (in the data set on Vero [2]; in the data set with SK-MEL [13]; in data set [6]) was “Non-toxic” in each case. Moreover, the pIC50 in the data set with KB [3] is 4.68; in the data set with BT-549 [14], 4.61; in the data set on SK-OV-3 [17] it was 4.61; in [11], 6.39. In addition, in the data set on Mus musculus [10], the inhibition entry was “Dose-dependent effect”.

Turning to `O=C(c1ccccc1)c1ccc2n1CCC2C(=O)O` (stereo not given) [KETOROLAC], the inhibition in vivo at 30 mg/kg in the data set with Rattus norvegicus [1] stood at 75.4%; in the data set with Rattus norvegicus [4], 79.3%; with Rattus norvegicus [8], 74.2%; in the data set with Rattus norvegicus [9], 70.5%.

Turning to `COc1ccc2c(c1)c(CC(=O)O)c(C)n2C(=O)c1ccc(Cl)cc1`, the inhibition entry in the data set on Mus musculus [18] was “Active”.

As usually defined, the inhibition in vivo is how much of the control response was suppressed. As a reminder, the pIC50 is the negative decadic logarithm of the IC50, by convention in mol/L.
